Experimental data taken from ChEMBL document CHEMBL3526035, “Role of the intestinal peptide transporter PEPT1 in oseltamivir absorption: in vitro and in vivo studies” (Drug Metab Dispos, 2012).

How the values were obtained:
[1] = Tmax in juvenile fasted Sprague-Dawley rat at 30 mg/kg, po administered as water solution by HPLC-tandem mass spectrometry; assay type: ADME, organism-based; design: dose 30 mg/kg, route oral; settings: in vivo
Procedure, shortened: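 Seven-day-old Sprague-Dawley pups, males and females, 15 per group, were gavaged with 30 mg/kg (10 ml/kg). Breast-fed pups stayed with their dams; fasted pups were removed from 8 h predose through 5 h. Cardiac blood was drawn under isoflurane at 0.25, 0.5, 1, 2 and 5 h (composite, n=3/time point), with dichlorvos added. Plasma was analyzed by HPLC-MS/MS and Tmax read graphically.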

[2] = Drug uptake in CHOK1 cells expressing human PEPT1 by HPLC coupled with radiodetection analysis in presence of KH and Hanks' balanced salt solution; assay type: ADME, cell-based, Cricetulus griseus; settings: chinese hamster, cho-k1
Procedure, shortened: (§1)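 Accumulation of [14C]oseltamivir or its carboxylate in CHO-PEPT1 versus CHO-K1 cells. Conditions varied: KH buffer (with MES) or Hanks' balanced salt solution, pH 5 or 6 readjusted after substrate addition, 30 s to 15 min at 37°C. Uptake was quenched with ice-cold PBS-BSA, followed by Triton X-100 lysis, scintillation counting, and BCA protein normalization. HPLC-radiodetection checked ester stability.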

[3] = Drug uptake in CHOK1 cells expressing human PEPT1 at pH 5 by HPLC coupled with radiodetection analysis; assay type: ADME, cell-based, Cricetulus griseus; settings: chinese hamster, cho-k1, pH 5; procedure, shortened: as §1
[4] = Drug uptake in CHOK1 cells by HPLC coupled with radiodetection analysis in presence of KH and Hanks' balanced salt solution; assay type: ADME, cell-based, Cricetulus griseus; settings: chinese hamster, cho-k1
[5] = Cmax in juvenile fasted Sprague-Dawley rat at 30 mg/kg, po administered as water solution by HPLC-tandem mass spectrometry; assay type: ADME, organism-based; design: dose 30 mg/kg, route oral; settings: in vivo
Procedure, shortened: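 7-day-old Sprague-Dawley pups (9.7-18.9 g, both sexes), 15 per group. Given 30 mg/kg by oral gavage (10 ml/kg); breast-fed pups stayed with dams, fasted pups were removed 8 h before dosing. Blood taken by cardiac puncture under isoflurane at 0.25, 0.5, 1, 2 and 5 h, n=3 per time point (composite design). Dichlorvos-treated plasma assayed by LC-MS/MS; AUC0-5h by noncompartmental analysis.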

[6] = Cmax in healthy human at 150 mg, po administered as single dose by HPLC-tandem mass spectrometry under fed conditions; assay type: ADME, organism-based; design: dose 150 mg, route oral; settings: in vivo
Procedure, shortened: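 Open-label crossover in 18 healthy volunteers (9 male, 9 female, mean age 26). Each received marketed oseltamivir 150 mg orally, once fasted from midnight and once after a high-fat, high-calorie breakfast, with a 7-10 day washout. Plasma and urine collected over 0-72 h and analysed by HPLC-MS/MS. AUC and Cmax compared after log transformation.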

[7] = Drug uptake in CHOK1 cells expressing human PEPT1 at 100 uM after 10 mins by HPLC coupled with radiodetection analysis in presence of PEPT1 inhibitor valacyclovir; assay type: ADME, cell-based, Cricetulus griseus; settings: chinese hamster, cho-k1, 10 min
Procedure, shortened: (§2)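 CHO-PEPT1 and parental CHO-K1 cells were washed in KH/MES buffer, then incubated 10 min at 37°C, pH 6, with 100 µM [14C]oseltamivir alone or with 20 mM of the inhibitor. The pH was readjusted after additions. Uptake was quenched with ice-cold PBS-BSA and cells were washed and lysed in 1% Triton X-100. Lysate radioactivity was normalized to BCA protein. Three experiments on separate days, triplicate wells.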

[8] = Drug uptake in CHOK1 cells expressing human PEPT1 at 100 uM after 10 mins by HPLC coupled with radiodetection analysis in presence of PEPT1 inhibitor cefadroxil; assay type: ADME, cell-based, Cricetulus griseus; settings: chinese hamster, cho-k1, 10 min; procedure, shortened: as §2
[9] = Drug uptake in CHOK1 cells at 100 uM at pH 4 to 8 after 10 mins by HPLC coupled with radiodetection analysis; assay type: ADME, cell-based, Cricetulus griseus; settings: chinese hamster, cho-k1, pH 4, 10 min
Procedure, shortened: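 [14C]oseltamivir at 100 μM incubated with CHO-K1 cells for 10 min at 37°C in KH buffer over pH 4-8, with pH readjusted after compound addition. Washed cells were lysed in Triton X-100, radioactivity counted and normalised to protein. Three independent experiments, each run in triplicate.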

[10] = Drug uptake in CHOK1 cells expressing human PEPT1 at 100 uM at 4 degC after 10 mins by HPLC coupled with radiodetection analysis; assay type: ADME, cell-based, Cricetulus griseus; settings: chinese hamster, cho-k1, 10 min
Procedure, shortened: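 100 µM [14C]oseltamivir was incubated with CHO-PEPT1 and CHO-K1 cells for 10 min in KH/MES buffer pH 6, on ice (4°C) or on a 37°C block. Uptake was stopped with ice-cold PBS-BSA, cells were washed and lysed in Triton X-100, and radioactivity was counted per mg protein (BCA). Three independent experiments.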

[11] = Drug uptake in CHOK1 cells expressing human PEPT1 at 100 uM after 10 mins by HPLC coupled with radiodetection analysis in presence of PEPT1 inhibitor Trp-Gly; assay type: ADME, cell-based, Cricetulus griseus; settings: chinese hamster, cho-k1, 10 min; procedure, shortened: as §2
[12] = Drug uptake in CHOK1 cells at 100 uM at 4 degC after 10 mins by HPLC coupled with radiodetection analysis; assay type: ADME, cell-based, Cricetulus griseus; settings: chinese hamster, cho-k1, 10 min
Procedure, shortened: (§3)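 CHO-K1 cells held in KH buffer at pH 6. Incubated 10 min with [14C]oseltamivir at 100 μM, either with 20 mM Trp-Gly, valacyclovir or cefadroxil, or at 4°C (on ice) against 37°C. Quenched with ice-cold PBS-0.2% BSA, washed, lysed in 1% Triton X-100 at 60°C. Lysate counted by scintillation and normalised to BCA protein. Three experiments, each point in triplicate.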

[13] = Drug uptake in CHOK1 cells at 100 uM after 10 mins by HPLC coupled with radiodetection analysis in presence of PEPT1 inhibitor valacyclovir; assay type: ADME, cell-based, Cricetulus griseus; settings: chinese hamster, cho-k1, 10 min; procedure, shortened: as §3
[14] = Drug uptake in CHOK1 cells at 100 uM after 10 mins by HPLC coupled with radiodetection analysis in presence of PEPT1 inhibitor Trp-Gly; assay type: ADME, cell-based, Cricetulus griseus; settings: chinese hamster, cho-k1, 10 min; procedure, shortened: as §3
[15] = Drug uptake in CHOK1 cells at 100 uM after 10 mins by HPLC coupled with radiodetection analysis in presence of PEPT1 inhibitor cefadroxil; assay type: ADME, cell-based, Cricetulus griseus; settings: chinese hamster, cho-k1, 10 min; procedure, shortened: as §3
[16] = Drug uptake in CHOK1 cells expressing human PEPT1 at 100 uM at pH 4 to 8 after 10 mins by HPLC coupled with radiodetection analysis; assay type: ADME, cell-based, Cricetulus griseus; settings: chinese hamster, cho-k1, pH 4, 10 min
Procedure, shortened: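 pH series from 4 to 8: CHO-PEPT1 and CHO-K1 cells were exposed to 100 µM [14C]oseltamivir (or 2 µM [3H]Gly-Sar) in KH/MES buffer, with pH readjusted after substrate addition, for 10 min at 37°C. Then quench in ice-cold PBS-BSA, Triton X-100 lysis and scintillation counting normalized to protein. Three independent experiments.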

Row | Tmax [1] [h] | Drug uptake [2] | Drug uptake [3] | Drug uptake [4] | Cmax [5] [ng/mL] | Cmax [6] [ng/mL] | Drug uptake [7] | Drug uptake [8] | Drug uptake [9] | Drug uptake [10] | Drug uptake [11] | Drug uptake [12] | Drug uptake [13] | Drug uptake [14] | Drug uptake [15] | Drug uptake [16] | Structure (SMILES)
1 | 2 | Active | Active | Active | 3100 | 441 | – | – | – | – | – | – | – | – | – | – | CCC(CC)O[C@@H]1C=C(C(=O)O)C[C@H](N)[C@H]1NC(C)=O [OSELTAMIVIR CARBOXYLATE]
2 | 0.5 | Active | Active | Active | 10500 | 101 | Not Active | Not Active | Active | Not Active | Not Active | Not Active | Not Active | Not Active | Not Active | Active | CCOC(=O)C1=C[C@@H](OC(CC)CC)[C@H](NC(C)=O)[C@@H](N)C1 [OSELTAMIVIR]
